outcome, potentiation and activation data for 4 molecules are collected here from PubChem BioAssay.

Test [1] in a line: nonspecific flux increase, KCNQ1-free cells – parental CHO cells, counter-screen for KCNQ1 potentiator project (AID 493006). The following applies: parental CHO-K1 cells, FluxOR thallium flux, at 10 µM; active compounds read high. The procedure, abridged: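 Test system: parental CHO-K1 cells, FluxOR dye-loaded / Probe or stimulus: potassium plus thallium depolarizing stimulus, 5x stock 12.5 mM K2SO4, Tl2SO4 / Timing: overnight 37 °C plating, 90 min dye, 20 min dark compound / Measured by: kinetic thallium-flux fluorescence / Read-out: max-minus-min fluorescence over baseline, percent of buffer-to-R-L3 span / Benchmarks: buffer and R-L3 controls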
Background: The purpose of a counterscreen is to sort out artefacts and off-target activity.

Test [2] deals with Potassium voltage-gated channel subfamily KQT member 1 (Homo sapiens) (UniProt P51787). The test is described as follows: enhancement of KCNQ1 channel thallium flux – FluxOR thallium flux, CHO cells, duplicates, confirmation (AID 493007;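 active = potentiation averaged over duplicate wells exceeding buffer-only control mean by more than 3 SD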;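 for outcome: cells depolarized by a potassium plus thallium sulfate stimulus after compound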;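 for potentiation: 0% = buffer-only wells and 100% = R-L3 activator control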). The following applies: KCNQ1 cell line, FluxOR thallium flux fluorescence, at 10 µM; active compounds read high, % of reference activator effect, buffer zero. Summed up: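 Assay system: CHO cells carrying KCNQ1 | Controls: Buffer and R-L3 controls | Schedule: FluxOR dye loading 90 min, compound exposure 20 min, room temperature | Read-out: Baseline-normalized fluorescence change, percent of buffer-to-R-L3 range | Replicates: Each compound tested in duplicate | Technique: Kinetic thallium influx fluorescence with FluxOR dye, 10 s baseline, 110 s post-stimulus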

The target of test [3] is Potassium voltage-gated channel subfamily KQT member 2 (Rattus norvegicus) (UniProt O88943). The test is described as follows: KCNQ2 thallium flux enhancement – KCNQ2-CHO-K1 cells, selectivity assay for KCNQ1 potentiator project (AID 493009;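 active = mean duplicate potentiation above the buffer control mean plus 5 SD of buffer wells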;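 note: assay conditions were tuned for KCNQ1 rather than KCNQ2 modulators; signal is max minus min fluorescence divided by baseline after thallium stimulus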). The following applies: FluxOR thallium flux fluorescence, at 10 µM; active compounds read high, scaled: buffer 0, activator control 100.
In test [4] the target is Potassium voltage-gated channel subfamily KQT member 1 (Homo sapiens) (UniProt P51787). The test is described as follows: KCNQ1 activators by electrophysiology – IonWorks patch clamp, KCNQ1-CHO cells, orthogonal assay for KCNQ1 potentiator project, confirmation (AID 493184;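 active = current rise at least 3 SD above the untreated control mean in each of two repeat wells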). The following applies: automated patch clamp current, at 10 µM; active compounds read high. The procedure, abridged: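 Material: KCNQ1-expressing CHO cells; doses: 10 µM final, single point; probe or stimulus: voltage step from -90 mV holding to +40 mV, 2,000 ms; signal: automated voltage clamp, amphotericin B perforated patch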

Active and inactive are the calls of the source.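 Rule for the calls, unless noted: active = duplicate-averaged activation above buffer control mean plus 5 SD of those controls; inactive = the rest.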

Sequence of Potassium voltage-gated channel subfamily KQT member 1 (Homo sapiens) (P51787 whole entry, looked up): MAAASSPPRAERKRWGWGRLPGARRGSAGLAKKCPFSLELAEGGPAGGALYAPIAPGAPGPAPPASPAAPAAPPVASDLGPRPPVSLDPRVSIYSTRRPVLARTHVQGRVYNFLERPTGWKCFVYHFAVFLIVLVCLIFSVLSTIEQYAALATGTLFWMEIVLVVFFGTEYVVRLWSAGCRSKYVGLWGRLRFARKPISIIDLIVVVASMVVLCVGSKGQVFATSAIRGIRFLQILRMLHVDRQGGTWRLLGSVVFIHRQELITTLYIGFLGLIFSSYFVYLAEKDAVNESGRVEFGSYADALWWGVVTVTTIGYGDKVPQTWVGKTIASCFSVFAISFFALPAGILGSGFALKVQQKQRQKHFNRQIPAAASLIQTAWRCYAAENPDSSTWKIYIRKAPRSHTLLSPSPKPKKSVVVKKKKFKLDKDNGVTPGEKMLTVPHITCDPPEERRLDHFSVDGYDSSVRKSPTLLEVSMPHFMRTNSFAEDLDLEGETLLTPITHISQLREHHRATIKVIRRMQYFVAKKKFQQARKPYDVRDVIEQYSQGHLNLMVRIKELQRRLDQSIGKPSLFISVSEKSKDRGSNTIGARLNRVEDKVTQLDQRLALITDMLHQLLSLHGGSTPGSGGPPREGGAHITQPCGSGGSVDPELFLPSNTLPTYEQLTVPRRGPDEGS
Sequence of Potassium voltage-gated channel subfamily KQT member 2 (Rattus norvegicus) (O88943 whole entry, looked up): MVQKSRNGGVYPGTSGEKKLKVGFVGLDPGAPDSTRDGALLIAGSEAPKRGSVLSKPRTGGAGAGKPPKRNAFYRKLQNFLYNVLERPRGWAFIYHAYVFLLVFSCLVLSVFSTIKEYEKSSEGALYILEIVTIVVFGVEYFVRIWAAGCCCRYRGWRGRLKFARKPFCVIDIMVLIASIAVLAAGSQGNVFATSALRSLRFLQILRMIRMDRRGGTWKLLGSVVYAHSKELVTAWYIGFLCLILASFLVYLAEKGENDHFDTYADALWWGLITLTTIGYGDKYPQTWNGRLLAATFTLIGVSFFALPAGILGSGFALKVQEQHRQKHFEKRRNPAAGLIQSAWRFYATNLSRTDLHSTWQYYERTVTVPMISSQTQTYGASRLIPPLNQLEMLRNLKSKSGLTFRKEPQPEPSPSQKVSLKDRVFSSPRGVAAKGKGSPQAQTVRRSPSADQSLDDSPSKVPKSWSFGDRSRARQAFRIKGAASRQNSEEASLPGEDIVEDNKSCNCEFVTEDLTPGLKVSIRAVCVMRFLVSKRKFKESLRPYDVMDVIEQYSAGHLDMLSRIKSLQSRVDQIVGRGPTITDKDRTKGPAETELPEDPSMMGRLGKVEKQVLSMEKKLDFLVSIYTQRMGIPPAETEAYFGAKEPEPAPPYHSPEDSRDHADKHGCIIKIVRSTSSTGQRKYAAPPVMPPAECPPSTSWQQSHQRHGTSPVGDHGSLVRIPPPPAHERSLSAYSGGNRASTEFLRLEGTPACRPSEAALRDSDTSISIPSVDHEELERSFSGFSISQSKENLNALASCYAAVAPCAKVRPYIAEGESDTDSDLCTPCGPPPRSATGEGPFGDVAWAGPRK

Turning to `CCOC(=O)c1c(NC(=O)C(C)N2CCN(C(=O)c3ccco3)CC2)sc2c1CCCC2` (stereo unspecified), the outcome in test [1] and in test [4] was inactive. In addition, the potentiation in test [2] is 53% (active); in test [3], 160% (active).
With `CCCOC(=S)NC(=O)c1sc2ccccc2c1Cl`, in test [1], the activation is 294% (active). Besides, the potentiation is 106% (active) in test [2] and 274% (active) in test [3]. Besides, the outcome in test [4] was inactive.
With `Cn1c(=O)c2c(SC3CCCC3)nc(C3CC3)nc2n(C)c1=O`, the outcome in test [1], in test [2], in test [3] and in test [4] was inactive.
As to `CCc1cc(-c2n[nH]c(C)c2-c2nc3ccccc3s2)c(O)cc1OCC(=O)NN`, the result in test [1], in test [2], in test [3] and in test [4] was inactive.
